# hERG rescue – hERG (human) protection from proarrhythmic block; Q12809; CHO-hERG, FluxOR thallium flux, dofetilide IC70 present; activation (rescue from dofetilide block), less the hit threshold, % at 10 µM; hit rate 0.51% among 310,000; AID 1511;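 active = activation above the mean of controls blocked by dofetilide plus 5 SD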;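 note: thallium influx through hERG after potassium depolarization seen as dye fluorescence rise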
# KCNQ1 block – blocks the human KCNQ1 potassium channel; P51787; CHO-K1 KCNQ1, FluxOR thallium flux fluorescence; hits give high values; B-score at 10 µM; hit rate 1.3% among 310,000; AID 2642;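 active = compounds whose thallium flux B-score, printed positive for inhibition, exceeds three library SD while starting fluorescence stays within three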;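 note: channel opened by potassium depolarization with thallium stimulus after 20 min compound exposure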
# Kir21 inh – inhibitors of mouse Kir2.1 inward-rectifier potassium channel | P35561 | HEK293-Kir2.1, FluxOR thallium flux fluorescence; hits give low values | B-score at 10 µM | hit rate 0.85% among 310,000 | AID 1672;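 active = fluorescence ratio B-score at or below minus 3 SD of library scores, with starting-brightness B-score within 2 SD, cut at about -4.2 in these data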;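 note: channel flux triggered by added potassium and thallium sulfate stimulus; B-score of peak minus minimum fluorescence over baseline after thallium stimulus; more negative B-score means stronger Kir2.1 block with less thallium influx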
# KCNK9 inh – human KCNK9 channel inhibition; HEK293 KCNK9, FluxOR thallium flux fluorescence; hits give low values; B-score at 10 µM; hit rate 1.2% among 310,000; AID 488922;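 active = ratio B-score over 3 SD below the library mean, with starting fluorescence within 5 SD of its mean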;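 note: negative B-score means less thallium flux so channel inhibition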
# KCNQ1 act – potentiators or activators of human KCNQ1 potassium channel. CHO-K1 KCNQ1, thallium flux FluxOR fluorescence; hits give high values. P51787. hit rate 0.35% among 310,000. B-score at 10 µM;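 active = fluorescence ratio B-score, a plate-corrected score, at least three library SD, with initial intensity B-score within 5 SD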
#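 Doses: Single concentration per compound, DMSO matched to controls | Test system: KCNQ1-transfected CHO-K1 cells | Timing: 90 min dye loading and 20 min compound exposure, both at room temperature | Measured by: Kinetic FluxOR thallium fluorescence, 10-s 1-Hz baseline, 110-s post-stimulus read | Medium: Assay buffer with matched DMSO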
# KCNK3 block – human KCNK3 channel inhibition, primary screen | O14649 | CHO-KCNK3 thallium flux, FluxOR fluorescence; hits give low values | B-score at 10 µM | hit rate 0.84% among 340,000 | AID 602410;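 active = B-score under library mean minus 4 SD, starting fluorescence ratio at most library mean plus 5 SD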;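 note: more negative B-score means stronger inhibition of thallium flux through KCNK3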
# Target sequence (O14649 whole entry, looked up): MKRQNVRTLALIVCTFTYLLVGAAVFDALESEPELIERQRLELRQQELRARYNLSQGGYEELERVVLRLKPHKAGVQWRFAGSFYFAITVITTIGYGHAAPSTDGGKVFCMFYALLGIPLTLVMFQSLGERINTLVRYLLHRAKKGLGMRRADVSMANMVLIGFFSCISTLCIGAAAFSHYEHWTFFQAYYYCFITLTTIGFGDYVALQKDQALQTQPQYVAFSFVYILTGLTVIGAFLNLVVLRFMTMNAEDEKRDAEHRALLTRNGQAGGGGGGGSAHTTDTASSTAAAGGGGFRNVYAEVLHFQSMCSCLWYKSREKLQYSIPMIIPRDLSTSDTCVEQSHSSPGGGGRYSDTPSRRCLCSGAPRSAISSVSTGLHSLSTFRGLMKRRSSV
# KCNK9 inh conf – human KCNK9 inhibitor confirmation; HEK293 KCNK9 cells, FluxOR thallium flux fluorescence; shares compounds with KCNK9 inh; AID 492992; hit rate 43% among 4,900; inhibition, % at 10 µM;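 active = thallium signal inhibited by more than 5 SD of the compound-free buffer control wells, on both duplicate plates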;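 note: 0% = assay buffer control wells without compound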
# Kir2-1 spec – mouse Kir2.1 off-target activity of KCNK9 modulators | hit rate 4% among 4,900 | Kir2.1 cells, FluxOR thallium flux fluorescence | inhibition, % at 10 µM | shares compounds with KCNK9 inh;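 active = thallium signal drop more than 5 SD beyond the mean of the no-compound control wells, seen in both duplicate plates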;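 note: signal is fluorescence rise after thallium addition divided by baseline fluorescence; plate controls were assay buffer only for no effect and full block by chlorpromazine control for full effect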
# KCNK9 uninduced – second counter-screen for KCNK9 modulators: effect in non-induced cells; shares compounds with KCNK9 inh; inhibition, % at 10 µM; hit rate 40% among 4,900; non-induced KCNK9-HEK293, FluxOR thallium flux; AID 492997;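 active = thallium signal drop beyond 5 SD of the untreated control mean, on both duplicate plates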;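 note: plate controls were buffer only IC0 wells for no effect and SID17386958 at its maximal inhibitory level for full effect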
# * marks the source's active call; other numbers are inactive results; i = inactive; nt = no result shown. Only some compounds are listed: those with a hit (about 3.8% of all), similar ones and a draw of the others.
SMILES,hERG rescue,KCNQ1 block,Kir21 inh,KCNK9 inh,KCNQ1 act,KCNK3 block,KCNK9 inh conf,Kir2-1 spec,KCNK9 uninduced
Cc1c(O)cc2c(c1O)C(=O)CC(c1ccc(O)cc1)O2 (stereo not given),-7,i,-0.71,i,i,i,nt,nt,nt
O=[N+]([O-])c1ccc(SNc2ccccc2)c([N+](=O)[O-])c1,nt,nt,nt,nt,nt,i,nt,nt,nt
O=C(CN1CCN(C(C(=O)Nc2ccc(F)cc2)c2ccccc2)CC1)NC1CC1 (stereo not given),nt,nt,nt,nt,nt,i,nt,nt,nt
COc1cccc(CN(C)C(c2ccccc2)c2ccccc2)c1OC,-11,i,0.41,-8.2*,i,i,i,i,i
O=C(Cn1nnc(-c2ccccc2)n1)N/N=C/c1ccco1,-1,i,0.96,i,i,i,nt,nt,nt
COc1ccccc1N1CCN(c2nc(C)nc3c2oc2ccccc23)CC1,-27,i,1.3,-14*,i,-9*,i,i,32%*
O=S(=O)(NC1CCCCC1Oc1ccccc1)c1ccc(Cl)cc1 (stereo not given),-9,i,-3.7,i,i,i,nt,nt,nt
COc1c(CC=C(C)C)cc(C2CC(=O)c3c(O)cc(O)cc3O2)c(CC=C(C)C)c1O (stereo not given),-5,i,0.01,-11*,i,nt,67%*,i,50%*
Cc1ccsc1/C=N/NC(=O)c1cccs1,-2,i,0.06,i,i,i,nt,nt,nt
CC(C(=O)NC(C)(C)C)N(C(=O)CS(=O)CC(=O)Nc1ccc(F)cc1)c1ccccc1F (stereo not given),-8,i,-2,i,i,i,nt,nt,nt
CCOC(=O)C1=CN(Cc2ccc(OC)cc2)C=C(C(=O)OCC)C1c1cccs1,-2,i,-1.3,-19*,i,i,72%*,i,41%*
CNCc1ccccc1Sc1ccc(OC)cc1,-3,i,0.29,i,i,i,nt,nt,nt
CCn1nc(C)c(CN2CCC(C(=O)Nc3cccc(-c4cccc(Cl)c4)c3)CC2)c1C,-23,i,-3.8,i,i,i,nt,nt,nt
COc1cccc(NC(=O)N(CCCN2CCOCC2)C(C)c2cc3cccc(OC)c3o2)c1 (stereo not given),-2,i,-0.04,-8.3*,i,i,40%*,i,31%*
O=C(O)COc1ccccc1Cc1ccccc1,-4,i,0.14,i,i,i,nt,nt,nt
Cc1cc2ccccc2n2c(SCC(=O)NCC3CCCO3)nnc12 (stereo not given),-8,i,0,i,i,nt,nt,nt,nt
COC(=O)c1cc(NC(=O)CN(c2ccccc2OC)S(=O)(=O)c2ccccc2)ccc1Cl,-7,i,-1.7,-15*,i,i,64%*,i,i
CCOc1ccc(NC(=S)N(CCN2CCOCC2)Cc2cc3cc4c(cc3[nH]c2=O)OCO4)cc1,-11,i,1.4,i,i,i,nt,nt,nt
Cc1csc(NC(=O)c2cc(-c3ccccc3)nc3ccccc23)n1,-12,i,0.28,-9.8*,i,i,42%*,i,40%*
c1ccc(CCN(Cc2ccccc2)Cc2nc(C3CC3)no2)cc1,-3,i,-0.66,-9.6*,i,i,i,i,38%*
COCCN(C(=O)CCC(=O)Nc1cc(C)on1)C(C(=O)NC(C)(C)C)c1cccc(OC)c1OC (stereo not given),-2,i,2.1,i,i,i,nt,nt,nt
O=C1OC(OC2CCCCC2)(c2ccccc2)c2ccccc21 (stereo not given),-7,i,0.58,-18*,i,i,76%*,i,60%*
COc1ccc(OC)c(/C=N\NC(=O)c2cc3c(ccc4ccccc43)o2)c1,-7,i,2,i,i,i,nt,nt,nt
CC1(CCC(=O)N2CCCC(N3CCN(c4cccc(C(F)(F)F)c4)CC3)C2)CC1 (stereo not given),-17,i,0.33,i,i,i,i,i,i
COc1ccc(C(=O)N/N=C/c2ccc(OC)c(CN3CCN(c4ccc(F)cc4)CC3)c2)cc1,-22,i,1,i,i,i,i,i,i
SMILES,hERG rescue,KCNQ1 block,Kir21 inh,KCNK9 inh,KCNQ1 act,KCNK3 block,KCNK9 inh conf,Kir2-1 spec,KCNK9 uninduced
Cc1ccc(NC(=O)CCc2ccc(C)o2)cc1,-5,i,-1.4,i,i,i,nt,nt,nt
CCN1CCN(C(=O)c2ccc3c(c2)c(C)c(C)n3Cc2ccccc2)CC1,-11,i,-0.92,i,i,i,nt,nt,nt
C/C(=N\Nc1ncc(Cl)cc1Cl)c1ccccn1,-29,11*,-2.8,-10*,i,i,50%*,i,36%*
COc1cc2c(cc1OC)CN(C(=O)c1ccc(N3CCCC3)c([N+](=O)[O-])c1)CC2,-11,i,0.58,i,i,i,nt,nt,nt
Cc1ccc(CSc2sc(C(=O)c3ccccc3)c(N)c2C#N)cc1,-6,i,0.14,-9*,i,i,36%*,i,42%*
O=C1N/C(=N/S(=O)(=O)Cc2ccccc2)S/C1=C/c1ccc2c(c1)OCO2,-21,i,0.45,i,i,i,i,i,i
Cc1ccc(Cn2c(C3CCCN3c3nc(C)cs3)nc3cc(C(F)(F)F)ccc32)cc1 (stereo not given),-15,i,1.1,-15*,i,i,74%*,i,56%*
CC(C)(C)c1cc(-c2ccco2)c(C#N)c(SCC#N)n1,-4,i,-1.6,-9.6*,i,i,i,i,31%*
O=S(=O)(Cc1ccccc1)Nc1ccc(S(=O)(=O)NCC2CCCO2)cc1 (stereo not given),-2,i,-0.97,i,i,i,nt,nt,nt
c1ccc(CCCCN2C(Nc3ccccc3)=NC[C@@H]2Cc2ccccc2)cc1,nt,nt,nt,nt,nt,i,nt,nt,nt
Cc1nc2ccc(NS(=O)(=O)c3c(F)cc(F)cc3Br)cc2s1,nt,nt,nt,nt,nt,i,nt,nt,nt
CC(=O)c1cccc(OCc2cc(C(=O)NCc3nc(C)c(C)s3)no2)c1,0,i,-0.43,i,i,i,nt,nt,nt
